Measured values pooled from the literature.
Target: Fibroblast growth factor receptor 4 (FGFR4, Homo sapiens, UniProt P22455)

SMILES | read-out | technique | tested at | remaining binding [%]
CN(CCCC(F)(F)F)c1nccc(-c2cnn3ncccc23)n1 | binding |  | 1 µM | 96
CN(C(=O)c1ccccc1)c1cc(N(C)c2ccc3c(c2)CCc2ccc(C(=O)NCCN4CCOCC4)cc2C3=O)ccc1F | cell-free assay | competition with immobilised ligand | 1 µM | 100
O=C(NCCCN1CCOCC1)c1ccc(Nc2nccc(-c3cc4ccccc4s3)n2)cc1 | binding | competition with immobilised ligand | 1 µM | 91
COc1ccnn2ncc(-c3ccnc(N(C)C)n3)c12 | binding |  | 1 µM | 100
O=C(c1ccc(Nc2nccc(-c3cc4ccccc4s3)n2)cc1)N1CCC(N2CCCC2)CC1 | binding | competition with immobilised ligand | 1 µM | 99
C[C@H](c1ccc(F)cc1)N(Cc1cccc(C(=O)O)c1)C(=O)c1cnc2ccccc2c1 | cell-free assay | competition with immobilised ligand | 1 µM | 91
N[C@@H]1CCN(c2nccc(-c3cnn4ncccc34)n2)C1 | binding |  | 1 µM | 96
C[C@@H](c1ccc(-n2cnc3c(N)ncnc32)cc1)N1CCc2nn(C)c(Cc3ccccc3)c2C1=O | binding | competition with immobilised ligand | 0.1 µM | 97
O=C(NS(=O)(=O)c1ccc(NCC2CCOCC2)c([N+](=O)[O-])c1)c1ccc(N2CCN(Cc3ccc(C(F)(F)F)cc3-c3ccc(Cl)cc3)CC2)cc1Oc1cnc2[nH]ccc2c1 | cell-free assay | competition with immobilised ligand | 1 µM | 96
CNC(=O)[C@@H]1CC[C@@H](n2c(-c3ccc4cnccc4c3)nc3ccc(C(=O)NCc4cccc(C(N)=O)c4)cc32)C1 | binding | competition with immobilised ligand | 1 µM | 100
COc1ncc2cc3ccccc3nc2c1C#N | cell-free assay | competition with immobilised ligand | 5 µM | 88
FC(F)(F)Oc1cccc(-c2cnc3ccc(-c4ccncc4)nn23)c1 | cell-free assay | competition with immobilised ligand | 5 µM | 98
C[C@H]1CCN(c2nccc(-c3cnn4ncccc34)n2)C1 | binding |  | 1 µM | 76
Nc1ncc2c(n1)-c1c([nH]c3ccc(C#CC4CC4)cc13)CCCC2 | binding | competition with immobilised ligand | 1 µM | 98
CS(=O)(=O)c1cc(C2(NC(=O)c3cncc4c3cnn4-c3ccc(F)cc3)CC2)ccn1 | cell-free assay | competition with immobilised ligand | 1 µM | 74
CN(C)c1ncc(F)c(-c2cnn3ncccc23)n1 | binding |  | 1 µM | 100
CCOCCn1cc(C(=O)Nc2ccc(-n3nc(-c4cccnc4)cc3C(F)(F)F)cn2)ccc1=O | cell-free assay | competition with immobilised ligand | 1 µM | 100
O=C(NCC1CCOCC1)c1n[nH]cc1NC(=O)c1c(F)cccc1F | binding | competition with immobilised ligand | 1 µM | 100
N#CC1(c2ccccn2)CCN(Cc2cc(C(=O)N3CCCC3)c(=O)n3ccccc23)CC1 | cell-free assay | competition with immobilised ligand | 1 µM | 90
O=C(c1ccc(Nc2ncc(Cl)c(-c3cc4ccccc4s3)n2)cc1)N1CCC(N2CCCC2)CC1 | binding | competition with immobilised ligand | 1 µM | 77
CN(c1ccnc(CNc2nc(Nc3ccc4c(c3)CC(=O)N4)ncc2C(F)(F)F)n1)S(C)(=O)=O | cell-free assay | competition with immobilised ligand | 1 µM | 83
CC1CCCN1c1nccc(-c2cnn3ncccc23)n1 (stereo not shown) | binding |  | 1 µM | 100
